Efflux pump mplx: antifungal efflux pump inhibition, Nile Red retention | S. cerevisiae Candida pump triplex | inhibition, % at 10 µM | hit rate 0.44% among 330,000 | AID 485275;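 active means plate passing quality check with inhibition over a set limit, or well fluorescence over plate mean plus 4 SD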;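 further: Nile Red retained in pooled yeast measured as flow cytometry median fluorescence; 0% = buffer negative control and 100% = Enniatin B positive control; higher means more Nile Red kept so more efflux inhibition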
T cruzi repl: T. cruzi replication inhibition; T. cruzi beta-gal in NIH3T3, luminescence, 90 h; inhibition, % (test concentration not listed); hit rate 1.4% among 300,000; AID 1885;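 active means mean inhibition across valid replicates above about 55%, limit read from the data; inconclusive means mean below that limit but half or more replicates reach it; inactive means mean below it, under half of replicates reach it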;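 further: signal also drops with host cell toxicity which is not excluded here; 0% = plate median of DMSO wells and 100% = zero luminescence signal; higher percent means less beta-gal luminescence so fewer parasites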
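Assay system: NIH/3T3 fibroblasts plus reporter T. cruzi. Amount: NIH/3T3 cells, 5,000 per well. Buffer or medium: DMEM, 2% fetal bovine serum. Doses: compound pinned at 50 nL/well, DMSO. Schedule: ≥90 h infection period, 3 h prior cell attachment. Signal: luminescent β-galactosidase signal after 60 min lysis. Read-out: parasite load inhibition, %.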
PolyA inh: blocks polyadenylation in yeast reporter cells; S. cerevisiae SKY197-pL101 polyadenylation reporter, beta-gal luminescence; efflux-impaired pdr1/pdr3 knockout yeast; score 100 = 6 SD above DMSO; activity score, % at 12 µM; hit rate 0.02% among 300,000; AID 1875;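 active means lowest replicate activity score at least 50, where 100 means six control SD above control mean; inconclusive means lowest score under 50 but half or more replicates reach 50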;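 further: yeast exposed to compound for 9 h at 30 °C; higher score means more reporter readthrough which indicates perturbed polyadenylation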
HDAC3 inh: human HDAC3 inhibition; recombinant HDAC3, fluorogenic peptide/trypsin coupled, fluorescence; inhibition, % at 8.3 µM; hit rate 0.15% among 320,000; AID 2718; in the data active means inhibition above about 26%, passing the limit was not always enough; inconclusive means no clear call, values can overlap the other calls
Target sequence (O15379 whole entry, looked up): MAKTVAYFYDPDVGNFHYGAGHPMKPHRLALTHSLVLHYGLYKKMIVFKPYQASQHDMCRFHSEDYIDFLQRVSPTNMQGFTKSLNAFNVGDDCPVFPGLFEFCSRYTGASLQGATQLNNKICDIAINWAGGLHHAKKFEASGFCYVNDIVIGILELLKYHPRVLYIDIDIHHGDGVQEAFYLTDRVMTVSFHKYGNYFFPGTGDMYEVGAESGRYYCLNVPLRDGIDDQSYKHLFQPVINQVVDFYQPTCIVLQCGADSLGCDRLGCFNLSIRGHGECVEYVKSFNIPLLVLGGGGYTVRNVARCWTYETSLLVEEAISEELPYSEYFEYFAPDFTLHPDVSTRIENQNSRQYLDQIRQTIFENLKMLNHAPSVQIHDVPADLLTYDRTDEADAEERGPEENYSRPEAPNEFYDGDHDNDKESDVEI
AI-2 QS modul: modulators of Vibrio harveyi AI-2 quorum sensing system; Vibrio harveyi JMH597 AI-2 luminescence/OD600 ratio, 9 h; stronger effect = lower value; strain lacks LuxN and CqsS sensors; 0 = neutral-control median; activity change, % at 7.5 µM; hit rate 0.4% among 300,000; in the data active means activity change below about -75%, passing the limit was not always enough; inconclusive means no clear call, values can overlap the other calls;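 further: luminescence divided by OD600 gain over 9 h not by final OD600 alone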
JMH597 growth rt: retest Vibrio harveyi JMH597 growth inhibition; growth inhibition, % at 7.5 µM; hit rate 1% among 750; AID 2726; shares compounds with AI-2 QS modul; OD600 absorbance, 9 h; lacks LuxN and CqsS sensors;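 active means every replicate shows growth inhibition above 50%; inconclusive means at least half, but not all, replicates pass that cutoff; inactive means fewer than half of replicates pass it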
BB721 lum counter: retest counter-screen: BB721 constitutive quorum sensing luminescence decrease | shares compounds with AI-2 QS modul | Vibrio harveyi BB721 luminescence, 9 h | inhibition, % at 7.5 µM | hit rate 95% among 750;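 active means inhibition above about 80% in every replicate, not just on average, limit read from the data; inconclusive means at least half of replicates past the limit, but not all; inactive means fewer than half of replicates past the limit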
BB721 growth rt: retest: inhibitors of Vibrio harveyi BB721 growth. AID 2728. hit rate 3% among 750. growth inhibition, % at 7.5 µM. OD600 absorbance, 9 h. shares compounds with AI-2 QS modul;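 active means every replicate shows growth inhibition above 50%; inconclusive means at least half but not all replicates above 50% inhibition; inactive means under half of replicates above 50% inhibition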
JMH597 AI-2 mod: Vibrio harveyi AI-2 signaling luminescence modulation – JMH597 strain, confirmation; shares compounds with AI-2 QS modul; Vibrio harveyi JMH597 AI-2 quorum sensing luminescence, 9 h; luxN and CqsS knockout, AI-2 only; inhibition, % at 7.5 µM; hit rate 97% among 750; AID 2736;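 active means every replicate shows more than 75% inhibition of signal versus neutral control wells; inconclusive means half to three quarters of replicates exceed 75% inhibition; inactive means fewer than half of replicates exceed 75% inhibition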
Starred values were filed as active, the others as inactive; ? = inconclusive; . = no result given. Rows were chosen to be rich in hits. Some 2.2% of all compounds tested hit in one or more screens of this group.

SMILES | Efflux pump mplx | T cruzi repl | PolyA inh | HDAC3 inh | AI-2 QS modul | JMH597 growth rt | BB721 lum counter | BB721 growth rt | JMH597 AI-2 mod
CN(C)S(=O)(=O)c1cccc(NC(=O)Cn2cnc3ccccc3c2=O)c1 | 0 | 2 | 2 | 3 | -88* | 15 | 96* | 13 | 97*
Cc1cccnc1NC1(C(F)(F)F)N=C(c2ccccc2)NC1=O (configuration not stated) | 0 | -3 | 3 | 6 | -14 | . | . | . | .
O=CN(/C=C1\Sc2ccccc2C1=O)Cc1ccccc1 | 0 | 9 | 23 | 8 | -90* | 78 | 96* | -59 | 97*
CC(C)N1C(=O)/C(=C/c2nc3ccccc3c(=O)n2-c2ccccc2)c2ccccc21 | 0 | 77* | -5 | 4 | 9 | . | . | . | .
CCN(CC)S(=O)(=O)c1ccc(NC(=O)Cn2cnc3ccccc3c2=O)cc1 | 0 | 0 | 13 | 3 | -94* | 23 | 99* | 13 | 99*
N#CCCN1CCN(C(=S)c2ccc(-c3cccc(Cl)c3)o2)CC1 | 0 | 29 | 1 | 5 | 1 | . | . | . | .
COc1cccc(CNC(=O)c2cc(COc3c(F)cccc3F)on2)c1 | 0 | -2 | -7 | . | -12 | . | . | . | .
CCOC(=O)CSc1nc(C)cc(C)c1C#N | 0 | -11 | -5 | 3 | 5 | . | . | . | .
CC(C)[C@H](NS(=O)(=O)c1ccccc1F)C(=O)OCC(=O)Nc1cccc(S(N)(=O)=O)c1 | 0 | . | . | 9 | . | . | . | . | .
O=C(NCc1nc(-c2ccc(C(F)(F)F)cc2)no1)c1cccs1 | 0 | -1 | -15 | 0 | -94* | -19 | 96* | -13 | 97*
CC(C)COc1ccc(/C(=N/O)c2ccccc2)cc1 | 0 | 45 | -29 | 1 | -85* | 20 | 94* | 27 | 95*
CC(Nc1ccc(Br)cn1)c1cc(Cl)ccc1O (configuration not stated) | . | 20 | -1 | . | -86* | 34 | 96* | 31 | 97*
CSc1nnc(-c2ccccc2)o1 | 0 | 1 | -10 | -4 | ? | -1 | 10 | 8 | 8
O=C(CNC(=O)c1cccc(Br)c1)N/N=C/c1cccs1 | 0 | -2 | -9 | 2 | -83* | -30 | 91* | -18 | 91*
O=C(NCCc1ccccc1)c1c(O)c2cccc3c2n(c1=O)CC3 | 0 | -7 | 5 | -2 | 33 | . | . | . | .
O=C(Nc1ccc(S(=O)(=O)N2CCCC2)cc1)C1CCCCC1 | 0 | -6 | -3 | 1 | -83* | 14 | 93* | 19 | 96*
O=C(O)c1ccc(N/N=C/C=C/c2ccccc2)cc1 | 0 | -19 | 9 | 4 | -84* | 16 | 98* | 63* | 98*
CC(C)c1ccc(CNC(=O)CCc2ccccc2)cc1 | 0 | 3 | -4 | 8 | -89* | 12 | 96* | 1 | 97*
O=c1c2c(-c3ccccc3)csc2nc2c3ccccc3c(NCCN3CCOCC3)nn12 | . | 38 | -14 | . | -96* | 76* | 100* | ? | 100*
Cc1cccc(NC(=O)CN2C(=O)NC3(CCCC3)C2=O)n1 | 0 | 0 | 2 | . | 13 | . | . | . | .
Cc1ccc(C)c(OCCC(=O)NNC(=O)c2cc(C)oc2C)c1 | 0 | . | . | 3 | . | . | . | . | .
O=C(COC(=O)Cc1ccc2c(c1)OCCO2)Nc1ccc(S(=O)(=O)N2CCCC2)cc1 | 0 | -3 | -3 | 2 | -92* | 57 | 96* | -35 | 97*
COc1ccc(/C=N/Nc2cc(C)nc3ccc(Br)cc23)cc1 | 0 | 59* | 3 | -2 | 4 | . | . | . | .
Cc1cccc(-c2nnc(SCc3ccccc3)o2)c1 | 0 | -21 | -6 | -5 | -89* | 43 | 96* | ? | 97*
O=C(Cc1ccsc1)Nc1ccc(S(=O)(=O)C(F)F)cc1 | 0 | -7 | -10 | . | -87* | 19 | 97* | -17 | 100*
Cc1cccc(C(=O)NCC(=O)NC2CCC(C)CC2)c1 (configuration not stated) | 0 | 3 | 15 | -1 | 12 | . | . | . | .

Source: PubChem
